From PubChem BioAssay
Rows were chosen to be rich in hits. Some 1.8% of all compounds tested hit in one or more screens of this group.
HKDC1 inhibitor: HKDC1 (human) hexokinase inhibition. AID 493160. recombinant HKDC1, G6PDH/diaphorase resazurin coupled fluorescence. inhibition, % at 20 µM. Q2TB90. hit rate 0.16% among 340,000;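 active = inhibition above about 35% when tested at 20 µM, limit read from the data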;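 also: plate controls were DMSO wells with enzyme for no effect and DMSO wells lacking enzyme for full effect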
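System: Recombinant HKDC1 hexokinase | Amount: HKDC1 at 5 µg/mL | Reagent: Glucose with 1 mM ATP | Doses: Single 20 µM dose | Incubation: Reaction time 90 min, room temperature, protected from light | Signal: Coupled resazurin fluorescence, excitation 525 nm, emission 613 nm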
AI-2 QS modul: modulates the Vibrio harveyi AI-2 quorum sensing system; Vibrio harveyi JMH597 AI-2 luminescence/OD600 ratio, 9 h; active compounds read low; strain lacks LuxN and CqsS sensors; 0 = neutral-control median; activity change, % at 7.5 µM; hit rate 0.4% among 300,000; in the data active = activity change below about -75%, passing the limit was not always enough; inconclusive = no clear call, values can overlap the other calls;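 also: luminescence divided by OD600 gain over 9 h not by final OD600 alone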
HDAC3 inh: blocks human histone deacetylase 3 | inhibition, % at 8.3 µM | recombinant HDAC3, fluorogenic peptide/trypsin coupled, fluorescence | hit rate 0.15% among 320,000 | AID 2718 | O15379; in the data active = inhibition above about 26%, passing the limit was not always enough; inconclusive = no clear call, values can overlap the other calls
Bfl-1 A1 inh: inhibitors of the anti-apoptotic protein A1, read as caspase activation; MEF A1-2A-BIM cells, Caspase-Glo 3/7 luminescence, 3 h; percent of clofoctol response, vehicle zero; caspase activation, % (test concentration not listed); hit rate 0.066% among 330,000; AID 2462;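 active = over half of replicate activation scores above 10%, or exactly half above 10 with the replicate mean above 10; inconclusive = replicate mean below 10 yet half the replicates above 10; inactive = over half of replicates below 10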
LANA-H2B inh: blocks KSHV LANA binding to histone H2A/H2B; inhibition, % (test concentration not listed); cell-free LANA-H2A/H2B peptide, fluorescence polarization; Q9QR71; hit rate 0.6% among 320,000; AID 2629; in the data active = inhibition mostly above about 10%, no sharp cut-off; inactive = mostly below about 6.7%
ATG4B inh: ATG4B (human) cysteine protease inhibition | ATG4B cleavage of LC3-PLA2, NBD-HPC fluorescence, 1 h | inhibition, % at 8.33 µM | hit rate 0.51% among 340,000; in the data active = inhibition above about 40%
Target sequence (Q9Y4P1 whole entry, looked up): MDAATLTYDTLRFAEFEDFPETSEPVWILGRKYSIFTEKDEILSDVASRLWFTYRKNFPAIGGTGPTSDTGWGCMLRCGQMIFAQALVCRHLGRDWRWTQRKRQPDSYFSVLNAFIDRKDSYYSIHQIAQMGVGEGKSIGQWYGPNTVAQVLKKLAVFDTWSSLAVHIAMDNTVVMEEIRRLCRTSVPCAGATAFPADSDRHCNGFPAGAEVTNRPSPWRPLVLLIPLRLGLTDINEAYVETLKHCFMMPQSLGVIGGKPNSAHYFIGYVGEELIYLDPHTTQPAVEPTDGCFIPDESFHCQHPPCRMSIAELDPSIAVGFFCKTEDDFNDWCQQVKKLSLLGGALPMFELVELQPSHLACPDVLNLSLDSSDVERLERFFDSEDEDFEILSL
JMH597 growth rt: retest Vibrio harveyi JMH597 growth inhibition | OD600 absorbance, 9 h; lacks LuxN and CqsS sensors | hit rate 1% among 750 | shares compounds with AI-2 QS modul | growth inhibition, % at 7.5 µM;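 active = every replicate shows growth inhibition above 50%; inconclusive = at least half, but not all, replicates pass that cutoff; inactive = fewer than half of replicates pass it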
BB721 lum counter: retest counter-screen: lowers luminescence of constitutive-QS Vibrio harveyi BB721; shares compounds with AI-2 QS modul; 9 h; inhibition, % at 7.5 µM; hit rate 95% among 750; AID 2727;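 active = inhibition above about 80% in every replicate, not just on average, limit read from the data; inconclusive = at least half of replicates past the limit, but not all; inactive = fewer than half of replicates past the limit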
BB721 growth: retest: inhibitors of Vibrio harveyi BB721 growth | growth inhibition, % at 7.5 µM | shares compounds with AI-2 QS modul | OD600 absorbance, 9 h | hit rate 3% among 750 | AID 2728;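 active = every replicate shows growth inhibition above 50%; inconclusive = at least half but not all replicates above 50% inhibition; inactive = under half of replicates above 50% inhibition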
JMH597 AI-2 mod: Vibrio harveyi AI-2 signaling luminescence modulation – JMH597 strain, confirmation | shares compounds with AI-2 QS modul | Vibrio harveyi JMH597 AI-2 quorum sensing luminescence, 9 h; luxN and CqsS knockout, AI-2 only | inhibition, % at 7.5 µM | hit rate 97% among 750 | AID 2736;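 active = every replicate shows more than 75% inhibition of signal versus neutral control wells; inconclusive = half to three quarters of replicates exceed 75% inhibition; inactive = fewer than half of replicates exceed 75% inhibition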
HKDC1 act conf: HKDC1 (human) activation, single-dose confirmed | AID 504708 | recombinant HKDC1, G6PDH/diaphorase resazurin fluorescence; active compounds read low | inhibition, % at 20 µM | hit rate 14% among 740 | shares compounds with HKDC1 inhibitor;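 active = inhibition at or below a set negative limit, negative inhibition meaning the enzyme was activated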
PLA2 ctr: inhibits human PLA2, flagging false ATG4B inhibitors | shares compounds with ATG4B inh | purified PLA2, NBD-C6-HPC fluorescence, 45 min | inhibition, % at 8.33 µM | hit rate 66% among 1,600 | AID 588402; in the data active = inhibition above about 50%
Target sequence (P04054 whole entry, looked up): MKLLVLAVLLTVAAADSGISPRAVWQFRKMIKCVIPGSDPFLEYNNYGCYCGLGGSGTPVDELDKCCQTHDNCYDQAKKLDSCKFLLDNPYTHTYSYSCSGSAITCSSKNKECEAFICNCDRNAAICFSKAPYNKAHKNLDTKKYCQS
An asterisk follows results filed as active; u = inconclusive; x = not tested or not shown.

SMILES	HKDC1 inhibitor	AI-2 QS modul	HDAC3 inh	Bfl-1 A1 inh	LANA-H2B inh	ATG4B inh	HKDC1 act conf	others
CC[C@@H](NS(=O)(=O)c1ccc(C)cc1)C(=O)Oc1ccc2c3c(c(=O)oc2c1)CCC3	34	39	x	0	x	-6	1
Cc1ccc(C2(C)NC(=O)N(CC(=O)Nc3ccc4c(c3)CCC4)C2=O)cc1 (stereo not given)	-1	x	0	0	-7	2	x
Cc1cc(C(F)F)n2ncc(C(=O)NCCc3ccccc3Cl)c2n1	31	-2	-7	-1	2	-19	x
CSC1=NC(=O)/C(=C\c2cccc3ccccc23)S1	33	43	1	0	5	-3	-11
CCN(CC)S(=O)(=O)c1cccc(C(=O)N/N=C(\C)c2ccc(O)cc2O)c1	-43	32	3	-1	-2	-10	-19
CC1=NOC(=O)/C1=C\c1ccc(-c2cc(Cl)ccc2Cl)o1	57*	14	6	3	0	6	10
CCCCc1ccc(NC(=S)NCc2cccc(OC)c2)cc1	-1	-4	6	1	-4	80*	x	PLA2 ctr=79*
COc1cc(CCCN2C(N)=NC[C@@H]2Cc2ccccc2)cc(OC)c1OC	-1	-2	-9	-1	-1	-3	x
[S-]c1nnc(-c2ccc(Br)cc2)n1-c1ccccc1.[Zn+2]	49*	15	-2	0	-1	3	26
COc1c(C(=O)Nc2nccs2)ccc2ccccc12	-1	24	-1	-2	1	-11	x
Cc1cccc(C)c1OCc1cc(C(=O)N2CC3C[C@@H]4CC2C[C@H](C3)C4)no1	3	12	3	-3	5	52*	x	PLA2 ctr=69*
Cn1c(SCC(=O)Nc2ccc3nc(SCC(=O)N4CCCC4)sc3c2)nnc1-c1ccc(N)cc1	33	x	x	x	x	6	-29
Cc1ccccc1-c1nnc(SCc2ccccc2F)o1	0	-81*	-5	0	2	54*	x	JMH597 growth rt=36;BB721 lum counter=95*;BB721 growth=17;JMH597 AI-2 mod=96*;PLA2 ctr=64*
CCOC(=O)c1c(S(=O)(=O)N(C)Cc2ccccc2)c(C)n(C)c1C	3	-10	3	0	2	5	x
S=C(NC1CC1)N1CCCc2ccccc21	1	25	0	1	2	3	x
CC(C)c1ccc(S(=O)(=O)/N=C2/C=C(Sc3ncn[nH]3)C(=O)c3ccccc32)cc1	64*	x	4	1	9	1	61
O=c1[nH]c(=O)n(Cc2ccccc2)c2nc(-c3ccc(C(F)(F)F)cc3)n(CCO)c12	0	-14	-8	0	-7	-6	x
O=C(Nc1cccc(C(=O)N2CCCC2)c1)C1CCC1	-4	x	x	x	x	-1	x
Cn1c(-c2ccccc2)c(C(=O)CC#N)c2ccccc21	-45	16	-6	1	1	3	-42*
O=C(CCC(=O)N1CCN(c2ccccn2)CC1)c1ccc(Cl)s1	3	x	-4	0	-1	3	x
CC(C)c1nc(N2CCN(C(=O)c3ccco3)CC2)c2c3c(sc2n1)CCCC3	4	31	7	0	6	92*	x	PLA2 ctr=90*
CC(=O)Nc1ccc2cc3ccc(NC(C)=O)cc3nc2c1	43*	28	-11	-3	0	-4	20
CCOC(=O)c1c(NC(=O)CSc2nnnn2-c2ccc(OC)cc2)sc(C)c1C	-48	25	-3	1	0	1	-42*
O=C(COc1ccc(S(=O)(=O)N2CCOCC2)cc1)NCc1ccccn1	-7	17	1	0	2	0	x
CCCCNCCOCCOc1ccccc1-c1ccccc1	-59	22	4	1	-1	5	-7
SMILES	HKDC1 inhibitor	AI-2 QS modul	HDAC3 inh	Bfl-1 A1 inh	LANA-H2B inh	ATG4B inh	HKDC1 act conf	others
CCN(CC)C(=O)c1ccc(C(=O)c2c(C)cc(C)cc2C)cc1	39*	-1	7	-1	1	-6	-40*
CCC(=O)OC1(C)C(=O)C2=COC(c3ccc(OC)cc3)=CC2=C(Br)C1=O (stereo not given)	45*	3	13	1	7	9	30
CN(CCc1ccccc1)C(=O)c1ccc(NC(=O)Cc2ccc(NC(=O)C3CCCN(C(=O)CCc4ccccc4)C3)cc2)cc1 (stereo not given)	-3	x	x	x	x	-6	x
CCOc1cc2c(cc1O)C(=NO)CC1C2CCC2(C)C(O)CCC12 (stereo not given)	-4	x	x	x	x	-1	x
COC(=O)[C@H](C(C)C)N(Cc1ccccc1)S(=O)(=O)CCN1CCN(c2ccccc2)CC1	-1	x	x	x	x	4	x
Cc1ccc(-c2ccc(/C=C3\C(=O)ON=C3c3ccccc3)o2)c([N+](=O)[O-])c1	43*	-6	-6	1	3	63*	10	PLA2 ctr=23
CCOC(=O)c1sc(NC(=O)CN2CCN(c3ccccc3)CC2)nc1C	2	25	-9	0	-14	-9	x
COC(=O)C1CCN(C(=O)COC(=O)/C=C/c2ccc(O)c(OC)c2)CC1	0	x	4	0	-6	-4	x
COC(=O)c1c(NC(C)=O)sc(Cc2ccccc2)c1C	-77	4	3	-1	-3	4	-38*
CN1CCN(CC(=O)Nc2ccccc2C(F)(F)F)CC1	0	3	-4	2	3	3	x
Nc1nc(SCC(=O)c2ccc(Cl)cc2)c2ncn(C3OC(CO)C(O)C3O)c2n1 (stereo not given)	-3	x	x	x	x	-7	x
Cc1cccc(C(=O)Nc2scc(CC(C)C)c2C(=O)O)c1	-11	4	-2	-2	3	73*	x	PLA2 ctr=68*
COc1ccc([N+](=O)[O-])c(S(=O)(=O)c2ccc(Cl)cc2)n1	24	-145*	2	0	-5	3	x
O=C(O)c1ccc(S(=O)(=O)c2ccc3c(c2)C(=O)N(c2ccc(O)cc2)C3=O)cc1	-10	-3	x	u	-1	-2	x
Cc1nnc2c3ccccc3ccn12	-6	x	x	x	x	4	x
COc1ccc(/C=C/c2nc(S(=O)(=O)c3ccccc3)c(NCCCN(C)C)o2)cc1OC	-1	-8	4	0	4	4	x
Cc1ccc(N=Cc2cc(Cc3ccccc3Cl)cc([N+](=O)[O-])c2O)c(O)c1	30	28	2	0	2	92*	30	PLA2 ctr=79*
Cc1cc(C(=O)N=Nc2c(O)n(C(C)C)c3ccccc23)n[nH]1	40*	15	6	1	4	18	34
